This is an account of results in ChEMBL document CHEMBL1145100, “Structure-activity relationship of imidazo[1,2-a]pyridines as ligands for detecting beta-amyloid plaques in the brain” (J Med Chem, 2003).

The target of this test is Amyloid-beta precursor protein (Homo sapiens, UniProt P05067). Description: Inhibition constant against [125I]-7 (TZDM) binding to Amyloid beta 1-40 aggregates. The essentials: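 Abeta40 peptide aggregated at 0.5 mg/mL in pH 7.4 buffer (10 mM sodium phosphate, 1 mM EDTA), 37 °C for 36-42 h with shaking. Competition in 1 mL of 40% EtOH: fibrils 10-50 nM final, radiotracer 0.05 nM, inhibitors 10^-5 to 10^-10 M. Nonspecific binding with 2 µM thioflavin-T. Incubated 3 h at room temperature, then GF/B filtration with 10% ethanol washes and gamma counting. Ki from nonlinear regression.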
Sequence of Amyloid-beta precursor protein (P05067 whole entry): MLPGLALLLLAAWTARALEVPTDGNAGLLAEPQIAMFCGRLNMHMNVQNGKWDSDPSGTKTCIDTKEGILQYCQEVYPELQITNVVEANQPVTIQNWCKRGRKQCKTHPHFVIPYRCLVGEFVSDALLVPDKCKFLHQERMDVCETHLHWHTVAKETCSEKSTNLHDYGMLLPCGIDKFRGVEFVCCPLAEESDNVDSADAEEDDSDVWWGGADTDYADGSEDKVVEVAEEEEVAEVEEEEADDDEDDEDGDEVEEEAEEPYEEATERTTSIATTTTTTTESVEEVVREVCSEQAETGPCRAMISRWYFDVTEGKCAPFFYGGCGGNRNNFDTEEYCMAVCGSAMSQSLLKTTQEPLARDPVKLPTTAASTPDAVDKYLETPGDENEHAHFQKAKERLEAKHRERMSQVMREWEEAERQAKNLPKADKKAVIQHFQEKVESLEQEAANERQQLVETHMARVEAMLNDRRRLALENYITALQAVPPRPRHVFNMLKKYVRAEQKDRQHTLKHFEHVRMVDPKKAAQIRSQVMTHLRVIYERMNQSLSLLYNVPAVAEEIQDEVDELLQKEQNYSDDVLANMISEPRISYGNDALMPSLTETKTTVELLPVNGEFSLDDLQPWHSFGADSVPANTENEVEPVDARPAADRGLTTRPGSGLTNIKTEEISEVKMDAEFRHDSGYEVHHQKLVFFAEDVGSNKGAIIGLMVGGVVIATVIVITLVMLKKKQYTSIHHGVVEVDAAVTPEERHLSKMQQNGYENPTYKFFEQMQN

Turning to `CN(C)c1ccc2nc(-c3ccc(Br)cc3)cn2c1`, the Ki (usually a dissociation constant, usually derived from enzyme kinetics or from competition with a known ligand) was 339 nM. This counts as sub-micromolar.

`CNc1ccc(-c2cn3cc(C)ccc3n2)cc1` showed a Ki of more than 2000 nM.
